Data on 21 molecules can be found in ChEMBL document CHEMBL2412959, “Investigations on synthesis and structure elucidation of novel [1,2,4]triazolo[1,2-a]pyridazine-1-thiones and their inhibitory activity against inducible nitric oxide synthase” (Bioorg Med Chem, 2013).

Data set [1] can be described thus: Chemical stability in DMSO assessed as compound precipitation after several weeks. It counts as physicochemical.
Data set [2] addresses Nitric oxide synthase, inducible (Rattus norvegicus, UniProt Q06518). Nature of the data set: (§1) Inhibition of iNOS-mediated NO production in IL-1beta/IFNgamma-stimulated rat […] cells by Griess reaction. An outline of the steps:
(§2)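 Same cytokine-stimulated RIN5F Griess assay (IL-1β 1 ng/mL, IFN-γ 10 ng/mL; nitrite at 550 nm, nitrite calibration). Concentrations were chosen per compound to span 10–90% inhibition, plus one or two outside this range. IC50 was obtained by linear regression of log concentration versus percent inhibition.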

Data set [3] in a line: Cytotoxicity against rat RINm5F cells at 39 to 78 uM by MTT assay. It counts as cell-based. An outline of the steps: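 RIN5F rat insulinoma cells, 1×10^5 per well, cytokine-induced and compound-treated as for the NO assay. After supernatant removal, medium was replaced with fresh medium containing MTT (2.5 mg/mL in PBS) for 4 h at 37 °C. Formazan was dissolved in DMSO. Viability is expressed as percent of cytokine-stimulated cells without compound.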
Background: Formazan colour is commonly taken as a measure of viable cells.

Data set [4] is described as follows: Chemical stability in DMSO assessed as compound precipitation after 7 days. In kind it is physicochemical. The following applies: 168 h.
Data set [5] deals with Nitric oxide synthase, inducible (Rattus norvegicus) (UniProt Q06518). Nature of the data set: Ratio of aminoguanidine IC50 to compound IC50 for iNOS-mediated NO production in IL-1beta/IFNgamma-stimulated rat […] cells by Griess reaction.
Nitric oxide synthase, inducible (Rattus norvegicus), sequence (Q06518 whole entry): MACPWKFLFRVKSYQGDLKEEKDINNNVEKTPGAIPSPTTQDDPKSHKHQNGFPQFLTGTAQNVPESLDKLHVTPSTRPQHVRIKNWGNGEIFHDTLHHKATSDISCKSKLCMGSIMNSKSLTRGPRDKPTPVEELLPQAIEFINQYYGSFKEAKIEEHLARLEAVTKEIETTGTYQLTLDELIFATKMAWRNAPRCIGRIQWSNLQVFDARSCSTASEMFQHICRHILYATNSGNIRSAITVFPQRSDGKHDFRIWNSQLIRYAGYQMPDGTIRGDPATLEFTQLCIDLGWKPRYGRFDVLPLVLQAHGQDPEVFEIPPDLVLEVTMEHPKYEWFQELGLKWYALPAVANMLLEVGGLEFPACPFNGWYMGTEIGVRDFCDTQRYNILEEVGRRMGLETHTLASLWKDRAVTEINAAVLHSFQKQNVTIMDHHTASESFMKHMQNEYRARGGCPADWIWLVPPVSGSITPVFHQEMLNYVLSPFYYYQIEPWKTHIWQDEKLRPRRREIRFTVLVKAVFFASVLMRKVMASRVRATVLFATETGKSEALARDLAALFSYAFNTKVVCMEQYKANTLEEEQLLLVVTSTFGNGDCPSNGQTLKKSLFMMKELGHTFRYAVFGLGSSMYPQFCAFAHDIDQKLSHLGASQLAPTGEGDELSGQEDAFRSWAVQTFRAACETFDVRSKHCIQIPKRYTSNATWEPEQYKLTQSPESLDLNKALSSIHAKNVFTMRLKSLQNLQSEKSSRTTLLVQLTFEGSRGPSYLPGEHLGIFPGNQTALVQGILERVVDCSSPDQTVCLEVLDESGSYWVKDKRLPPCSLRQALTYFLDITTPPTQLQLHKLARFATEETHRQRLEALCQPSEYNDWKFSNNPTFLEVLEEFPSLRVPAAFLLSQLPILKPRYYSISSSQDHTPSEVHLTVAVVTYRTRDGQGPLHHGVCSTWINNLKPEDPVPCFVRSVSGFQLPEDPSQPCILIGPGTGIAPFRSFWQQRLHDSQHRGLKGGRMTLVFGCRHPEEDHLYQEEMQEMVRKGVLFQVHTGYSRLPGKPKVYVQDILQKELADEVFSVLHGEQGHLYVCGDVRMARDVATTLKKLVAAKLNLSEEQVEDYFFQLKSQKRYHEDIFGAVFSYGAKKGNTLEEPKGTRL
Data set [6] has the same target. The description is as §1. An outline of the steps:
as §2

For data set [7] the target is unchanged. Description: Inhibition of iNOS-mediated NO production in IL-1beta/IFNgamma-stimulated rat […] cells at 39 to 78 uM by Griess reaction. An outline of the steps:
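Compounds were added from 62.5 mM DMSO stock at 78 and 39 μM (final 0.5% DMSO). Nitrite in supernatant was measured by Griess reagents, absorbance 550 nm, against a 0–100 μM nitrite standard. Aminoguanidine was the reference on each plate. n = 5–8.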
For orientation: Nitrite, measured by Griess reagent, commonly stands in for NO production.

Activity calls are given as the source filed them. The calls are words filed in the database; no cut-off is given here.

Nitric oxide synthase, inducible, sequence (Q06518 whole entry): as above

`O=[N+]([O-])c1ccc(C2NC(=S)N3CCCCN23)cc1` (centres undefined): the Stability entry in data set [1] is “Unstable”. Also, the IC50 (commonly the concentration that inhibits the measured activity by half) in data set [2] was 13.2 µM. Further, the Activity result in data set [3] is “Non-toxic”.
As for `O=[N+]([O-])c1ccccc1/C=C/C1NC(=S)N2CCCCN12` (centres undefined), in data set [4], the Stability entry is recorded as “Unstable”. The concentration for half-maximal inhibition (IC50) in data set [2] came out at 9.81 µM. For the same molecule, the Ratio IC50 in data set [5] amounted to 10. Besides, the Activity entry in data set [3] was “Non-toxic”.
`S=C1NC(Cc2ccccc2)N2CCCCN12` (centres undefined): the Stability result in data set [1] is given as “Unstable”. For the same molecule, the inhibition entry in data set [6] was “inactive”. For the same molecule, the Activity result in data set [3] was “Non-toxic”.
Consider `CN(C)c1ccc(C2NC(=S)N3CCCCN23)cc1` (centres undefined), for which the Stability entry in data set [1] is given as “Unstable”. The same molecule registered an IC50 in data set [2] of 101 µM. Moreover, the Ratio IC50 in data set [5] is 2. For the same molecule, the Activity result in data set [3] is on record as “Non-toxic”.
Turning to `O=[N+]([O-])c1cccc(C2NC(=S)N3CCCCN23)c1` (centres undefined), the Stability entry in data set [1] was “Unstable”. In data set [2], this molecule returned an IC50 of 16.2 µM. The Activity entry in data set [3] was “Non-toxic”.
For `S=C1NC(c2ccc(Cl)cc2)N2CCCCN12` (centres undefined), in that order: “Unstable”, 57.6 µM and “Non-toxic”.
On to `Oc1ccccc1C1NC(=S)N2CCCCN12` (centres undefined), for which the Stability entry in data set [1] is listed as “Unstable”. Moreover, the half-maximal inhibitory concentration (IC50) in data set [2] amounted to 70 µM. In data set [3], the Activity entry is recorded as “Non-toxic”.
`Oc1ccc(C2NC(=S)N3CCCCN23)cc1` (centres undefined): the inhibition entry in data set [7] was “Active”. For the same molecule, the Stability result in data set [1] is reported as “Unstable”. Further, the Activity result in data set [3] is “Non-toxic”.
As for `Cc1ccccc1C1NC(=S)N2CCCCN12` (centres undefined), in data set [1], the Stability result is reported as “Unstable”. This molecule displayed a 50% inhibitory concentration (IC50) in data set [2] of 60.3 µM. Further, the Activity entry in data set [3] is listed as “Non-toxic”.
Consider `CC1NC(=S)N2CCCCN12` (centres undefined), for which, in data set [1], the Stability result is “Unstable”. Also, the inhibition result in data set [6] is “inactive”. Besides, in data set [3], the Activity result is reported as “Non-toxic”.
Regarding `S=C1NC(c2ccccc2)N2CCCCN12` (centres undefined), the inhibition result in data set [7] was “Active”. Further, the Stability entry in data set [1] is recorded as “Unstable”. The Activity result in data set [3] is reported as “Non-toxic”.
On to `O=[N+]([O-])c1ccccc1C1NC(=S)N2CCCCN12` (centres undefined), for which, in data set [1], the Stability result is given as “Unstable”. This molecule also had an IC50 in data set [2] of 24.2 µM. Also, the Activity result in data set [3] was “Non-toxic”.
For the molecule `COc1ccc(C2NC(=S)N3CCCCN23)cc1` (centres undefined), the inhibition entry in data set [7] is “Active”. Also, the Stability entry in data set [1] is recorded as “Unstable”. The Activity entry in data set [3] is on record as “Non-toxic”.
For the molecule `S=C1NC(c2cccc(Oc3ccccc3)c2)N2CCCCN12` (centres undefined), in data set [1], the Stability result is “Unstable”. The IC50 in data set [2] came out at 40.2 µM. Further, the Activity entry in data set [3] is “Non-toxic”.
Turning to `S=C1NC(/C=C/c2ccccc2)N2CCCCN12` (centres undefined), the Stability result in data set [4] is given as “Unstable”. Also, in data set [2], 29.9 µM corresponded to half-maximal inhibition (IC50). Also, in data set [3], the Activity result was “Non-toxic”.
On to `S=C1NC(c2cccc(Cl)c2)N2CCCCN12` (centres undefined), for which the inhibition entry in data set [7] was “Active”. The Stability result in data set [1] was “Unstable”. In addition, in data set [3], the Activity entry was “Non-toxic”.
For the molecule `Cc1ccc(C2NC(=S)N3CCCCN23)cc1` (centres undefined), in data set [1], the Stability entry is reported as “Unstable”. This molecule had a half-inhibitory concentration (IC50) in data set [2] of 53.2 µM. The Activity entry in data set [3] was “Non-toxic”.
For the molecule `S=C1NC(c2ccccc2Cl)N2CCCCN12` (centres undefined), the Stability entry in data set [1] was “Unstable”. For the same molecule, the IC50 in data set [2] worked out at 63 µM. Besides, the Activity result in data set [3] was “Non-toxic”.
Consider `Oc1cccc(C2NC(=S)N3CCCCN23)c1` (centres undefined), for which the inhibition entry in data set [7] is “Active”. Moreover, the Stability result in data set [1] is recorded as “Unstable”. Besides, in data set [3], the Activity entry is “Non-toxic”.
As to `Cc1cccc(C2NC(=S)N3CCCCN23)c1` (centres undefined), the inhibition result in data set [7] is “Active”. The Stability entry in data set [1] is reported as “Unstable”. Besides, the Activity result in data set [3] is “Non-toxic”.
With `N=C(N)NN` [PIMAGEDINE], in data set [2], the IC50 amounted to 132 µM. Also, in data set [3], the Activity result was “Non-toxic”.
